For assay [1], the target named is Leucyl-cystinyl aminopeptidase (Homo sapiens, UniProt Q9UIQ6). Description: Inhibition of human recombinant IRAP expressed in baculovirus infected cabbage looper ovary Hi5 cells using L-leucine-7-amido-4-methyl coumarin as substrate after 5 to 10 mins by fluorescence assay. Also noted: species or system Female gonad, BTI-TN-5B1-4.
Assay [2] addresses T1, Endoplasmic reticulum aminopeptidase 1 (Homo sapiens, UniProt Q9NZ08). Description: Inhibition of human recombinant ERAP1 expressed in baculovirus infected […] using L-leucine-7-amido-4-methyl coumarin as substrate up to 100 uM after 5 to 10 mins by fluorescence assay. The method, boiled down:
(§1)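 Recombinant human enzymes made in baculovirus-infected Hi5 cells, kept in 10 mM HEPES pH 7, 100 mM NaCl, 10% glycerol. ERAP1 30 nM, ERAP2 6 nM or IRAP 6 nM with 50 μM substrate (L-AMC for ERAP1 and IRAP, R-AMC for ERAP2) and varied inhibitor. Fluorescence rise followed at ex 380/em 460; IC50 from fit of activity against inhibitor concentration.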

Assay [3] deals with T2, Endoplasmic reticulum aminopeptidase 2 (Homo sapiens, UniProt Q6P179). Description: Inhibition of human recombinant ERAP2 expressed in baculovirus infected cabbage looper ovary Hi5 cells using L-arginyl-7-amido-4-methyl coumarin as substrate up to 100 uM after 5 to 10 mins by fluorescence assay. To be noted: BTI-TN-5B1-4. In outline: as §1
T2 sequence (Q6P179 whole entry): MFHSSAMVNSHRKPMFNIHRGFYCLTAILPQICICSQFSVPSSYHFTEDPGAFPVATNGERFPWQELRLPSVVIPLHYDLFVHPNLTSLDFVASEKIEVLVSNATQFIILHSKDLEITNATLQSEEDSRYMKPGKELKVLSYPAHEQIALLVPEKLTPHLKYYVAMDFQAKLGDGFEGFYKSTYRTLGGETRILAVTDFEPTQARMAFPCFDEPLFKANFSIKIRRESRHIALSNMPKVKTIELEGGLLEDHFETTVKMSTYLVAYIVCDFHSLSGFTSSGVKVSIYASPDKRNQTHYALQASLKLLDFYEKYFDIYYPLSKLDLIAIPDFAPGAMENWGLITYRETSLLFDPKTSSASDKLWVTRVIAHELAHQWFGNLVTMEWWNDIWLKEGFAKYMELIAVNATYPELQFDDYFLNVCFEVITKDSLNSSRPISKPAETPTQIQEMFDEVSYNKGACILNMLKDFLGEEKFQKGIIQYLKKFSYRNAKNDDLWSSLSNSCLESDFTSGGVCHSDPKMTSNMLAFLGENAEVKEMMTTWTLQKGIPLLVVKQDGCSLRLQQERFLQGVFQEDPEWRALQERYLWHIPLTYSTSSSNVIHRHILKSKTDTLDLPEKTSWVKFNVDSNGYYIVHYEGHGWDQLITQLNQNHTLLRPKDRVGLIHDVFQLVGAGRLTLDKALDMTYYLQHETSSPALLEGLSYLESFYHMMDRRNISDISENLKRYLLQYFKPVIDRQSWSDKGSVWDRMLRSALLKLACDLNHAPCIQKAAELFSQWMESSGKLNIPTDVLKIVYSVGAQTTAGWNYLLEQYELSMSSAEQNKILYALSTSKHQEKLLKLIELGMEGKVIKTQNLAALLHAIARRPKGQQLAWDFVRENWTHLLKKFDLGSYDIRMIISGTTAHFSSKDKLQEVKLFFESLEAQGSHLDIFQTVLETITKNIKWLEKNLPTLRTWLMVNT
In assay [4] the target is T3, Endoplasmic reticulum aminopeptidase 1 (Mus musculus) (UniProt Q9EQH2).
T3 sequence (whole entry): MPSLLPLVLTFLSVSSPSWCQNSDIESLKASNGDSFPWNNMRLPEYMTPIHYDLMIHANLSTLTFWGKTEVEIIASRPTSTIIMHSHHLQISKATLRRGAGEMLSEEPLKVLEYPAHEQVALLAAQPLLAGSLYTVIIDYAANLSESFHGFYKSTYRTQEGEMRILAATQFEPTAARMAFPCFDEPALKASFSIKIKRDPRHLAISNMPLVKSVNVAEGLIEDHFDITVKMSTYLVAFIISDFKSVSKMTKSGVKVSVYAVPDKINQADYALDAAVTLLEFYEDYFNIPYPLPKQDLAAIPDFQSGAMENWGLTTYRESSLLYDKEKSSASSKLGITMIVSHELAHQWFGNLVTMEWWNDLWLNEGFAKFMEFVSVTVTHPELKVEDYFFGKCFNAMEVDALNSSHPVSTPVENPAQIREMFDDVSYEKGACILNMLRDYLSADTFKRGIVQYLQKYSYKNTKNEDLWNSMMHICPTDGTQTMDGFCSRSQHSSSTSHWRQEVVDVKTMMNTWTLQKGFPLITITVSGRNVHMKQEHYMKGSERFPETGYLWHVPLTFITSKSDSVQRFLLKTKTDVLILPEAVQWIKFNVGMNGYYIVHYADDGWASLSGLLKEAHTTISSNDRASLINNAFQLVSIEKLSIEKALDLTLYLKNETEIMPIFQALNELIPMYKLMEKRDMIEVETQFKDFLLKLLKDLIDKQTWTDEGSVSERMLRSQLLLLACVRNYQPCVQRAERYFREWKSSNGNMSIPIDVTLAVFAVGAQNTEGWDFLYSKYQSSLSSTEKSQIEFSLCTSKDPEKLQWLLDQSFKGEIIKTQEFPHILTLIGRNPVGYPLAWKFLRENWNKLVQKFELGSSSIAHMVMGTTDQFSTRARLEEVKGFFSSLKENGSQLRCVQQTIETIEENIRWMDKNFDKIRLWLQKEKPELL
Nature of the assay: Inhibition of ERAP1 in mouse RAW264.7 cells assessed as reduction in interferon-gamma/LPS-induced phagocytosis after 24 hrs by fluorescent latex beads internalization assay. Format: cell-based. In outline: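 RAW264.7 cells in RPMI 1640/10% FBS, seeded 2×10^4/well for 24 h. Activated with IFN-γ (100 IU/mL) plus LPS (1 μg/mL) with or without inhibitor at various concentrations. FITC-IgG latex beads given in 1% FBS medium for 24 h at 37 °C. Uptake read as fluorescence (ex 485/em 535) after PBS washes; ED50 from curve fit.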

The target of assay [5] is T2, Endoplasmic reticulum aminopeptidase 2. Description: Inhibition of human recombinant ERAP2 expressed in baculovirus infected cabbage looper ovary Hi5 cells using L-arginyl-7-amido-4-methyl coumarin as substrate after 5 to 10 mins by fluorescence assay. Also noted: species or system Female gonad, BTI-TN-5B1-4.
For assay [6], the target named is T1, Endoplasmic reticulum aminopeptidase 1. Nature of the assay: Inhibition of human recombinant ERAP1 expressed in baculovirus infected Sf9 cells using L-leucine-7-amido-4-methyl coumarin as substrate after 5 to 10 mins by fluorescence assay.
For the next assay, the system named is T-cell. Description: Blockade of cross-presentation in mouse IRAP-deficient BMDC assessed as IL-2 level incubated for 1 day […] and incubated for 6 hrs with yeast cells expressing surface ovalbumin measured 20 hrs post CD8+ T cell-induction by sandwich ELISA method. It is filed as functional, cell-based. In outline: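 BMDCs from wild-type or IRAP knockout mice, grown 7 days from bone-marrow progenitors in IMDM/10% FCS with GM-CSF-containing J558 supernatant. Inhibitor added day 6 and kept through all steps. Day 7: serial dilutions of surface-ovalbumin yeast for 6 h, then OT-I lymph-node CD8+ T cells (T/BMDC 1.5:1) for 20 h. Supernatant IL-2 by sandwich ELISA; glutaraldehyde-fixed BMDC background subtracted; duplicate wells.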
On the technique in general: In an ELISA, binding on a coated surface is turned into a signal by an enzyme label.

The test system of assay [7] is Insulin-regulated aminopeptidase, Lnpep (Mus musculus). Nature of the assay: Inhibition of IRAP in mouse BMDC assessed as blockade of cross-presentation by measuring IL-2 level incubated for 1 day followed by compound wash out and incubated for 6 hrs with yeast cells expressing surface ovalbumin measured 20 hrs post CD8+ T cell-induction by sandwich ELISA method.

Calls of active or inactive are those of the source. No cut-off for these calls is given here.

T1 sequence (Q9NZ08 whole entry): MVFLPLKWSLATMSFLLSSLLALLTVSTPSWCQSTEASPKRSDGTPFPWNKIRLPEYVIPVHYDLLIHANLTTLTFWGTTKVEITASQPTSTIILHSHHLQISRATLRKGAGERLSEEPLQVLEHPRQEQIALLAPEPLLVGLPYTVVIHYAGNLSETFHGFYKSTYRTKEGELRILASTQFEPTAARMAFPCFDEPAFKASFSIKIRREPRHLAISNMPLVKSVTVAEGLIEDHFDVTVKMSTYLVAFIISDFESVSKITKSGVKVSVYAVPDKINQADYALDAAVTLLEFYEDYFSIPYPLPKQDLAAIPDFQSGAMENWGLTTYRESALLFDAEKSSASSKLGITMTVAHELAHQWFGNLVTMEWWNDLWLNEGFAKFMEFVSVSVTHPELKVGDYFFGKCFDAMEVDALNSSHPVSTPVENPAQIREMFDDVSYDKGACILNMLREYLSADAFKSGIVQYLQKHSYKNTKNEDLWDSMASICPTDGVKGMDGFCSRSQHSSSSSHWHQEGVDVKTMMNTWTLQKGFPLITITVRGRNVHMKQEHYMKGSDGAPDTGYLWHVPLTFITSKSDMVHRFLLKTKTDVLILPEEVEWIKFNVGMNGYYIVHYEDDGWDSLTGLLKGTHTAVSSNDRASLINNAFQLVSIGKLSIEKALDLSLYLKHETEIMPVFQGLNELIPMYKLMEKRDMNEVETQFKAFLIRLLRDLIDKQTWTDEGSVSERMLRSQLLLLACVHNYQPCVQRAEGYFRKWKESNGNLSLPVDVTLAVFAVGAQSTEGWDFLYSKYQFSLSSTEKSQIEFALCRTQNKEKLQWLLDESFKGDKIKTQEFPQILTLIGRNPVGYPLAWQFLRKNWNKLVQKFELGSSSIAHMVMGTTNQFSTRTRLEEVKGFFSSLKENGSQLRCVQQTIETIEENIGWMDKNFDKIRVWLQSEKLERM
Leucyl-cystinyl aminopeptidase, sequence (Q9UIQ6 whole entry): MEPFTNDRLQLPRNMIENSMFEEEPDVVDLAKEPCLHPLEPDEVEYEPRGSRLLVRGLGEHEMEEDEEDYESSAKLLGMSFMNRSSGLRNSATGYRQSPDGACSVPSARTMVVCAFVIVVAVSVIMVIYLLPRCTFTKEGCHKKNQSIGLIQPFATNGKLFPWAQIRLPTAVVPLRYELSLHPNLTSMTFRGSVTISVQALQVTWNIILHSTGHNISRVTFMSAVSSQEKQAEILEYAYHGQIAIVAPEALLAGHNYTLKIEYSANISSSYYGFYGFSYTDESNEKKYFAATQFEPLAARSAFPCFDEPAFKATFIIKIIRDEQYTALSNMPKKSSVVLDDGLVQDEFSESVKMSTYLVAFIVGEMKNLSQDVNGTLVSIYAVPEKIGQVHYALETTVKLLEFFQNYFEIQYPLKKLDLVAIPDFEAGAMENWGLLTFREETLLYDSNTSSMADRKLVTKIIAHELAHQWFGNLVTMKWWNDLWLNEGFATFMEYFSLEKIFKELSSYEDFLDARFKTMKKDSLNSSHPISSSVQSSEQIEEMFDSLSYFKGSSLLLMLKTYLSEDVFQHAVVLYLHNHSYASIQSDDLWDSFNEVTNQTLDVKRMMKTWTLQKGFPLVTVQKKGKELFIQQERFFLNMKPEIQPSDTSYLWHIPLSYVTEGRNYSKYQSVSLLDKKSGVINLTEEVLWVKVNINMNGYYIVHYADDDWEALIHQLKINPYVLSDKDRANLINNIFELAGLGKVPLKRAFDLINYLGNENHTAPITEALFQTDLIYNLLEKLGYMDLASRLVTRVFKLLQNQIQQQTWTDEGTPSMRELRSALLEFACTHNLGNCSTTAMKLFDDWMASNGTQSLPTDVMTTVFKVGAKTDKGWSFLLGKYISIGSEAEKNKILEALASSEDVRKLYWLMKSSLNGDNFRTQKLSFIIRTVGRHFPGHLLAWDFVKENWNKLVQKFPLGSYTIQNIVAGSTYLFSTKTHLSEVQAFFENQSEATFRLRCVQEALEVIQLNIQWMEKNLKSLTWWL

Regarding `CCCC[C@H](N)C(=O)Nc1cc(C(=O)N[C@@H](CCCCN)C(=O)OC)ccc1N`, the IC50 in assay [1] was > 100 µM.

As for `COC(=O)[C@H](CCCCN)NC(=O)c1ccc(NC(=O)[C@@H](N)CC(C)C)c(N)c1`, the inhibition result in assay [2] and in assay [3] was “inactive” in each case. The IC50 in assay [1] was > 100 µM.

Turning to `COC(=O)[C@H](CCCCN)NC(=O)c1ccc(N)c(NC(=O)[C@@H](N)CCc2ccccc2)c1`, in assay [4], the ED50 was 0.97 µM and the inhibition result was “Dose-dependent effect”.

On to `CCCC[C@H](N)C(=O)Nc1cc(C(=O)N[C@H](C(=O)OCc2ccccc2)C(C)C)ccc1N`, for which the IC50 in assay [5] and in assay [6] was > 100 µM each time. Besides, in assay [4], the ED50 entry is “inactive”.

Consider `CCCC[C@H](N)C(=O)Nc1ccc(C(=O)N[C@H](C(=O)O)C(C)C)cc1N`, for which the inhibition result in assay [2] was “inactive”. Besides, in assay [1], the concentration for half-maximal inhibition (IC50) was 3.9 µM.

Turning to `CCCC[C@H](N)C(=O)Nc1cc(C(=O)N[C@@H](Cc2c[nH]c3ccccc23)C(=O)OCc2ccccc2)ccc1N`, in the assay with T-cell, the result was inactive. Besides, the ED50 in assay [4] worked out at 0.56 µM; in assay [7], 0.0065 µM. Besides, the inhibition result in assay [4] and in assay [7] was “Dose-dependent effect” throughout.

For the compound `COC(=O)[C@H](Cc1ccc(O)cc1)NC(=O)c1ccc(N)c(NC(=O)[C@@H](N)CCCNC(=N)N)c1`, in assay [4], the ED50 stood at 3 µM and the inhibition result was “Dose-dependent effect”.

On to `CCCC[C@H](N)C(=O)Nc1cc(C(=O)N[C@H](C(=O)O)C(C)C)ccc1N`, for which the inhibition result in assay [2] is “inactive”. In assay [1], the IC50 is > 100 µM.

For `NCCC[C@H](NC(=O)c1ccc(N)c(NC(=O)[C@@H](N)CCc2ccccc2)c1)C(=O)O`, the inhibition entry in assay [2] and in assay [3] was “inactive” throughout. Also, the IC50 in assay [1] was > 100 µM.

A word on the IC50: it is the midpoint of a concentration-inhibition curve.

The values are drawn from ChEMBL document CHEMBL3414429, “3,4-diaminobenzoic acid derivatives as inhibitors of the oxytocinase subfamily of M1 aminopeptidases with immune-regulating properties” (J Med Chem, 2015).
